The values below come from paper PMC4136418 (Drug development and industrial pharmacy, 2013).

Molecules are shown by their SMILES. Converted amounts (≈) assume the structure as drawn.

Data set [1] in a line: Solubility in buffers, Vaginal Fluid Simulant and organic solvents. It counts as physicochemical.
Another data set can be described thus: Dynamic vapor sorption. It counts as physicochemical. As to conditions: 25°C/80% RH. The method in brief:
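Test compound powder (about 7 mg) is dried at 0% RH for at least 2 h at 40 °C. Sorption then runs isothermally at 25 °C, with RH stepped from 0 to 90% and back to 0%.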

A further data set can be described thus: Stability study. It counts as physicochemical. The settings on record: all test conditions: pH 3.0–9.0, 25, 40 or 65 °C, light, 0.02% hydrogen peroxide; up to 21 days.
Data set [2] can be described thus: In vitro cytotoxicity, MTT assay, CaSki cells. As to conditions: human. It counts as cell-based. The essentials: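 Cells are grown at 37 °C in 5% CO2 with 10% FBS and penicillin-streptomycin: A 431 in DMEM, CaSki in RPMI 1640. They are seeded at 1 × 10^4/well, grown 24 h, then exposed to 1 ng/ml–50 μg/ml compound for 24, 48 or 72 h. Fresh medium plus MTT (5 mg/ml solution) follows for 4 h. Formazan is dissolved in DMSO and read at 595 nm; n = 8.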
(In general: Tetrazolium assays rely on reduction of a dye to a coloured formazan, in cell work by metabolically active cells.)

The nature of data set [3]: Transport across Caco-2 cell monolayers. It counts as in vitro ADME, human. As to conditions: human; for Papp A→B at 2 h, 25 μg/ml: Caco-2, Papp (a–b). The method in brief:
(§1)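 Caco-2 cells (passages 27–32) are grown on 4.2 cm2 polycarbonate inserts and used on days 21–24 if TEER exceeds 600 Ωcm2. HBSS is buffered with […] (pH 5.5, 6.5) or HEPES (pH 7.4); monolayers are preincubated 20 min. The pH study uses 25 μg/ml apical, basolateral pH 7.4. Bidirectional runs use 2.5–250 μg/ml at pH 7.4. Incubation is 2 h at 37 °C with sampling to 120 min; HPLC gives Papp = (dQ/dt)/(A×C0); n = 3.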
On the technique in general: Passage across Caco-2 layers is used to estimate intestinal permeability.

A further data set relates to Caco-2 cell monolayers. Briefly: Transport across Caco-2 cell monolayers. It counts as in vitro ADME, human. The method in brief: as §1
The nature of data set [4]: Human ectocervical tissue permeability study. It counts as in vitro ADME.
Data set [5] has as its system HIV-1. It counts as cell-based. The settings on record: for Anti-HIV activity: drug present at constant levels throughout the HIV infection process, 48 h.
The subject of data set [6] is HIV-1. It counts as cell-based. As to conditions: 16 h pretreatment, drug removed before HIV exposure.
The next data set concerns HIV. The settings on record: cited from earlier work.

In the case of `C#C[C@]1(CO)O[C@@H](n2cnc3c(N)nc(F)nc32)C[C@@H]1O` [EFdA, 4′-Ethynyl-2-fluoro-2′-deoxyadenosine], the solubility – broadly, the concentration that dissolves in the medium under given conditions – at 120 h in data set [1] (PBS, pH 6) was determined as 799 ± 8.7 µg/mL (≈ 2.73 mM); in data set [1] (acid phthalate buffer, pH 3) it was 1510 ± 68.4 µg/mL (≈ 5.14 mM); in data set [1] (acid phthalate buffer, pH 4), 1360 ± 48.3 µg/mL (≈ 4.63 mM); in [1] (acid phthalate buffer, pH 4, aqueous buffer, thermodynamic from solid), 1620 ± 55.9 µg/mL (≈ 5.53 mM). The same compound registered a solubility in data set [1] (Vaginal Fluid Simulant, pH 4.2) of 887 µg/mL (≈ 3.03 mM). Further, the Change in solubility result in data set [1] (from pH 6–9) is on record as “no obvious change in solubility”. Besides, the “Change in solubility with increase in ionic strength” value in data set [1] (pH 7.0 and 9.0) is given as “statistically significant decrease”. Also, in the data set “Dynamic vapor sorption”, the Moisture absorbed result was “approximately 10 % w/w”. The same compound returned a Drug remaining in the data set “Stability study” of over 95%. Besides, the midpoint of cytotoxicity in data set [2], the CC50 at 48 h, lay at 47.8 ± 12.4 µg/mL (≈ 0.163 mM). Further, in data set [2], the 50% cytotoxic concentration (CC50) (usually the concentration giving 50% cytotoxicity) at 72 h amounted to 41.1 ± 8.78 µg/mL (≈ 0.14 mM). Moreover, in data set [3] (Caco-2), the Papp – broadly, the rate of passage across a membrane or cell layer, normalised by area and donor concentration – at 2 h was under 1 ×10⁻⁶ cm/s. In addition, the efflux ratio (as a rule, the permeability from basolateral to apical divided by that in the opposite direction, in the common usage) at 2 h, 25 μg/ml in [3] (Caco-2) stood at 8.01. In data set [3] (Caco-2), the efflux ratio at 2 h, 250 μg/ml was 2.74. Moreover, the Papp A→B (usually how fast a substance crosses the layer from the apical side) at 2 h, 25 μg/ml turned out to be 0.367 ×10⁻⁶ cm/s in data set [3] (apical pH 5.5, basolateral pH 7.4) and 0.436 ×10⁻⁶ cm/s in data set [3] (apical pH 6.5, basolateral pH 7.4). The Papp A→B at 2 h, 250 μg/ml in [3] (Caco-2, pH 7.4, Papp (a–b), 250 μg/ml, pH 7.4 both sides) was determined as 0.595 ×10⁻⁶ cm/s. For the same compound, the “Absorptive transport (a–b), drug in receptor compartment” value in the data set with Caco-2 cell monolayers (2.5 μg/ml, pH 7.4, HPLC LOD 0.05 μg/ml) was “no EFdA was detected”. For the same compound, in the data set on Caco-2 cell monolayers (high concentration group (250 μg/ml)), the “Papp (b-a), fold lower than low and medium concentration treatments” value is on record as “about 2 fold”. The same compound yielded a Papp at 6 h, 500 μg/ml in [4] (female, human, pH 7.4) of 0.834 ×10⁻⁶ cm/s. Besides, in [4] (human ectocervical tissues pre- and post-treatment), the “Tissue morphology after exposure” value was “lack of any significant morphological changes”. In the data set on HIV-1 [5] (cell-based studies), the “Selectivity index (CC50/EC50)” value was “greater than 1 × 10^3”. In the data set with HIV-1 [5], the Anti-HIV activity entry is recorded as “highly potent inhibitors”. Also, the “Potency relative to UC781” value in the data set with HIV-1 [5] (drug present throughout infection) was “about two-fold more potent than UC781”. The “Protective or memory effect” value in the data set with HIV-1 [6] is given as “retained anti-HIV protection similar to that seen when EFdA was present throughout the infection”. In addition, in the data set with HIV, the EC50 (in general, the concentration that produces a half-maximal response) was about 0.07 nM.

Turning to `CC(C)=CCOc1cc(NC(=S)c2ccoc2C)ccc1Cl` [UC781, reference compound], in the data set on HIV-1 [5], the Anti-HIV activity result was “highly potent inhibitors”. For the same compound, the “Protective or memory effect” value with HIV-1 [6] is reported as “substantial diminution of anti-HIV protection”.
